Usually Ki stands for the dissociation constant of the complex between target and ligand, obtained from inhibition or displacement. Low readings indicate tighter binding, high ones weaker binding.

Results on ten compounds are retold here after ChEMBL document CHEMBL1133891, “Substituted 4-phenyl-2-(phenylcarboxamido)-1,3-thiazole derivatives as antagonists for the adenosine A(1) receptor” (Bioorg Med Chem Lett, 2001).

One assay concerns the target T1, Adenosine receptor A1 (Rattus norvegicus, UniProt P25099).
T1 sequence (P25099 whole entry): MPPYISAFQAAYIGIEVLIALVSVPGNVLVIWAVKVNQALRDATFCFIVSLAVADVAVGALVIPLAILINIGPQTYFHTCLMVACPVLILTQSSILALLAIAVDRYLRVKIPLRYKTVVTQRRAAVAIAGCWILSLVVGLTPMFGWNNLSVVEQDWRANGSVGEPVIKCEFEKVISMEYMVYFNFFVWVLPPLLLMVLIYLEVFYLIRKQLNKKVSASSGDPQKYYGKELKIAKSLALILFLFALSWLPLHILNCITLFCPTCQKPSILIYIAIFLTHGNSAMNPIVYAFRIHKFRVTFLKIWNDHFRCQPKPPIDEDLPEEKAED
As to the kind of experiment: Displacement of [3H]DPCPX from Adenosine A1 receptor of rat cortical membrane. Put shortly: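 Competition binding on rat brain cortex membranes, displacing the A1 radioligand [3H]DPCPX. Displacement experiments run without GTP.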

Assay [1] concerns the target Adenosine receptor A2a (Rattus norvegicus) (UniProt P30543). As to the kind of experiment: Percent displacement of [3H]ZM-241385 from A2A receptor in rat striatal membrane at 10 uM. The assay is classed as cell membranes. The note with it: Striatum. (In general: Loss of bound radioactivity is the signal in a displacement assay; it reports binding, not function.)
Assay [2] addresses T2, Adenosine receptor A3 (Homo sapiens) (UniProt P0DMS8).
T2 sequence (whole entry): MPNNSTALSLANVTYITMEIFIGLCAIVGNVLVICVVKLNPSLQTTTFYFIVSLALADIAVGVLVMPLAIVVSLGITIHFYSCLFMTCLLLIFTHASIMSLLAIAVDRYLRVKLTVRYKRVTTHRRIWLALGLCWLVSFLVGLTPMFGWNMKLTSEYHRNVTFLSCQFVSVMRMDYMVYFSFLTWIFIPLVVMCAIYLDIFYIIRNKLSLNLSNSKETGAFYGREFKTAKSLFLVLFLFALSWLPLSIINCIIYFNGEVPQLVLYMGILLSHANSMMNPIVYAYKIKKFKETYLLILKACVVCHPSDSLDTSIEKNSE
The assay can be described thus: Percent displacement of [125I]-AB MECA from human Adenosine A3 receptor expressed in HEK 293 cells at 1 uM. The assay is classed as cell-based. The settings on record: HEK293.

Adenosine receptor A2a (Rattus norvegicus), sequence (P30543 whole entry): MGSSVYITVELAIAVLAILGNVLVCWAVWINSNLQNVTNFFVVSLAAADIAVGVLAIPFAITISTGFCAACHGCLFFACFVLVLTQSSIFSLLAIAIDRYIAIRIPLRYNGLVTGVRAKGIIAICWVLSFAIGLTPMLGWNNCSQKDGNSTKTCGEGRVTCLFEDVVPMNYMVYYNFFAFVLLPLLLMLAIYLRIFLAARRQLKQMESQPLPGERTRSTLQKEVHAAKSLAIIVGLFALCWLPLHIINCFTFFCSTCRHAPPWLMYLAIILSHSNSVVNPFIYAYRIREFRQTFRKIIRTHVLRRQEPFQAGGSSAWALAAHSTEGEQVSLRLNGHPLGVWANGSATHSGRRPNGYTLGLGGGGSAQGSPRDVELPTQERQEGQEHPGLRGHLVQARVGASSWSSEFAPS

`O=C(Nc1nc(-c2ccccc2)cs1)c1ccc(Br)cc1` registered a Ki on Adenosine receptor A1 of 33 nM. Also, the Displacement in assay [1] stood at 14%; in assay [2], 58%.

As for `O=C(Nc1nc(-c2ccccc2)cs1)c1ccc(Cl)cc1`, on Adenosine receptor A1, the Ki stood at 18 nM. Also, the Displacement in assay [1] worked out at 15%; in assay [2], 63%.

On to `O=C(Nc1nc(-c2ccccc2)cs1)c1ccccc1`, for which, at Adenosine receptor A1, affinity was put at a Ki of 39 nM. Moreover, the Displacement in assay [1] came out at 21%; in assay [2], 42%.

In the case of `CC(C)(C)c1ccc(C(=O)Nc2nc(-c3ccccc3)cs2)cc1`, the Displacement in assay [1] is 2%; in assay [2], 27%.

With `O=C(Nc1nc(-c2ccccc2)cs1)c1cccc(Cl)c1`, the inhibition constant (Ki) on Adenosine receptor A1 was 86 nM. The Displacement was 3% in assay [1] and 42% in assay [2].

On Adenosine receptor A1, `O=C(Nc1nc(-c2ccccc2)cs1)c1ccc(C(F)(F)F)cc1` displayed a Ki of 165 nM. Also, the values for the Displacement in assay [1] and in assay [2] were 0% and 18%, respectively.

Take `Cc1ccc(C(=O)Nc2nc(-c3ccccc3)cs2)cc1`: at Adenosine receptor A1, the affinity, expressed as Ki, was 36 nM. The Displacement in assay [1] is 13%; in assay [2], 66%.

`O=C(Nc1nc(-c2ccccc2)cs1)c1ccc(Cl)c(Cl)c1` registered a Ki at Adenosine receptor A1 of 59 nM. Besides, the Displacement was found to be 6% in assay [1] and 20% in assay [2].

Take `O=C(Nc1nc(-c2ccccc2)cs1)c1ccc(Cl)cc1Cl`: on Adenosine receptor A1, the Ki is 58 nM. In addition, the Displacement is 17% in assay [1] and 22% in assay [2].

Consider `O=C(Nc1nc(-c2ccccc2)cs1)c1ccc([N+](=O)[O-])cc1`, for which the Ki on Adenosine receptor A1 is 22 nM. Also, the Displacement came to 9% in assay [1] and 35% in assay [2].
